Measured values pooled from the literature.
Target: Alpha-glucosidase MAL12 (MAL12, Saccharomyces cerevisiae S288c, UniProt P53341)
Read-out: enzyme activity
Action: inhibitor

SMILES	assay	setting	IC50
CCCCCCCCCCCCCCCCCC(=O)OCC(C)(C)CC1=C(O)C(=O)c2ccccc2C1=O	–	–	25.7 µM
COc1cc(/C=C/c2ccc(O)cc2)cc(OC)c1	absorbance	pH 6.8	1570 µM
C[C@H]1CN(C(=O)Nc2ccc(C(F)(F)F)cc2)CCN1c1ccnc(Nc2cccc([N+](=O)[O-])c2)n1	absorbance	pH 6.9	1.03 µM
Cc1ccc(-c2nc3ncnn3c(-c3ccc(Br)cc3)c2N)cc1	absorbance	–	68.7 µM
C[C@H]1CN(C(=O)Nc2ccc(C(F)(F)F)cc2)CCN1c1ccnc(Nc2ccc(Cl)c(Cl)c2)n1	absorbance	pH 6.9	1.69 µM
CC1(C)CC(=O)C2=C(C1)n1c(=O)c3ccccc3c(=O)n1C2c1cn(-c2ccccc2)nc1-c1ccccc1 (stereo not shown)	absorbance	–	74.2 µM
C[C@H]1CN(C(=O)Nc2ccc(C(F)(F)F)cc2)CCN1c1ccnc(Nc2ccc(F)cc2)n1	absorbance	pH 6.9	1.82 µM
CC(C)(CO)CC1=C(O)C(=O)c2ccccc2C1=O	–	–	> 200 µM
CC1(C)CC(=O)C2=C(C1)n1c(=O)c3ccccc3c(=O)n1C2c1cn(-c2ccccc2)nc1-c1ccc(Br)cc1 (stereo not shown)	absorbance	–	353 µM
Cc1ccc(-c2nc3ncnn3c(-c3ccc(Cl)cc3)c2N)cc1	absorbance	–	54.6 µM
CC(=O)C1=C(C)n2c(=O)c3ccccc3c(=O)n2C1c1cn(-c2ccccc2)nc1-c1ccc(C)cc1 (stereo not shown)	absorbance	–	167 µM
COc1ccc(-c2nc3ncnn3c(-c3cccs3)c2N)cc1	absorbance	–	120 µM
COc1ccc(-c2nn(-c3ccccc3)cc2C2C3=C(CC(C)(C)CC3=O)n3c(=O)c4ccccc4c(=O)n32)cc1 (stereo not shown)	absorbance	–	229 µM
C[C@H]1CN(C(=O)Nc2ccc(C(F)(F)F)cc2)CCN1c1ccnc(Nc2ccc(C(F)(F)F)cc2)n1	absorbance	pH 6.9	2.63 µM
Cc1ccc(-c2nn(-c3ccccc3)cc2C2C3=C(CC(C)(C)CC3=O)n3c(=O)c4ccccc4c(=O)n32)cc1 (stereo not shown)	absorbance	–	282 µM
Nc1c(-c2ccccc2)nc2ncnn2c1-c1cccc(Cl)c1	absorbance	–	82.5 µM
